Calls of active or inactive are those of the source. The rule behind the calls is not given here.
Legend:
[1] = test system: Mus musculus; assay: Antiinflammatory activity in zymosan induced CD-1 mouse model of inflammation assessed as reduction in leukocyte recruitment in air pouch at 10 mg/kg, ip preincubated for 30 mins followed by zymosan challenge and measured after 4 hrs by trypan blue staining-based burker's chamber method; format: functional, organism-based
Outline: (§1)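 Air pouch formed by s.c. injection of 2.5 mL sterile air in CD-1 mice; on day 6, 10 mg/kg i.p. (2% DMSO/saline) given 30 min before 1 ml 1% w/v zymosan into the pouch. After 4 h, exudate collected with 1 ml saline and centrifuged; leukocytes counted in Burker chamber; LTB4 in supernatant by ELISA (ng/mL). n=6 mice per group.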

[2] = test system: Mus musculus; assay: Antiinflammatory activity in CD-1 mouse assessed as reduction in zymosan-induced LTC4 formation in peritoneal cavity at 10 mg/kg, ip preincubated for 30 mins followed by zymosan addition measured after 30 mins by ELISA; format: functional, organism-based
Outline: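 CD-1 male mice (6-8 weeks), n=6 per group, given 10 mg/kg i.p. in 2% DMSO/saline vehicle 30 min before i.p. zymosan (500 µL of 2 mg/mL suspension). Peritoneal cavity washed with 3 ml PBS 30 min after zymosan; LTC4 measured in exudate. One-way ANOVA with Bonferroni test.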

[3] = test system: Mus musculus; assay: Antiinflammatory activity in zymosan induced CD-1 mouse model of inflammation assessed as reduction in LTB4 levels in air pouch at 10 mg/kg, ip preincubated for 30 mins followed by zymosan challenge and measured after 4 hrs by ELISA; format: functional, organism-based; outline: as §1
[4] = target: T1, Prostaglandin E synthase (Homo sapiens, UniProt O14684); assay: Inhibition of mPGES-1 isolated from microsomes of interleukin-1 beta-stimulated human A549 cells using PGH2 as substrate preincubated for 15 mins followed by substrate addition measured after 1 min by RP-HPLC analysis
T1 sequence (O14684 whole entry): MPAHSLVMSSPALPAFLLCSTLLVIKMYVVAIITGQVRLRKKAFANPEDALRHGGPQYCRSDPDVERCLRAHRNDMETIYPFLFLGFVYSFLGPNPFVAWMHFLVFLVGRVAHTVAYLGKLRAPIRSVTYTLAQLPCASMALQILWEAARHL
Outline: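 Microsomes from A549 cells treated with IL-1β (1 ng/ml, 72 h), diluted in 0.1 M potassium phosphate pH 7.4 with 2.5 mM glutathione. Pre-incubated 15 min with compound or DMSO, then 20 µM PGH2 (final) for 1 min at 4 °C. IC50 from 4-5 concentrations.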

With `CC(c1cc2ccccc2s1)N(O)C(N)=O` (centres undefined) [ZILEUTON] the Activity [1] was “Active”, the Activity [2] was “Active” and the Activity [3] was “Active”. The IC50 [4] was 2400 nM.

— ChEMBL document CHEMBL4270576, “Discovery of a benzenesulfonamide-based dual inhibitor of microsomal prostaglandin E2 synthase-1 and 5-lipoxygenase that favorably modulates lipid mediator biosynthesis in inflammation” (Eur J Med Chem, 2018)
